In ChEMBL document CHEMBL1156120, “18F stilbenes and styrylpyridines for PET imaging of A beta plaques in Alzheimer's disease: a miniperspective” (J Med Chem, 2010):

molecular target: Amyloid-beta precursor protein (Homo sapiens, UniProt P05067); assay: Binding affinity to Beta amyloid aggregates in Alzheimer's disease patient brain by competitive binding assay; settings: not given
How it was run: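 Competition binding against ¹⁸F-AV-45 (0.04–0.06 nM, diluted in PBS) in postmortem AD brain homogenate (20–25 µg per assay). Competitors were serially diluted 10⁻⁵–10⁻¹⁰ M in PBS with 0.1% bovine serum albumin, in a final volume of 0.5 mL. Inhibition constant (Ki) derived from displacement.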

Sequence of Amyloid-beta precursor protein (P05067 whole entry): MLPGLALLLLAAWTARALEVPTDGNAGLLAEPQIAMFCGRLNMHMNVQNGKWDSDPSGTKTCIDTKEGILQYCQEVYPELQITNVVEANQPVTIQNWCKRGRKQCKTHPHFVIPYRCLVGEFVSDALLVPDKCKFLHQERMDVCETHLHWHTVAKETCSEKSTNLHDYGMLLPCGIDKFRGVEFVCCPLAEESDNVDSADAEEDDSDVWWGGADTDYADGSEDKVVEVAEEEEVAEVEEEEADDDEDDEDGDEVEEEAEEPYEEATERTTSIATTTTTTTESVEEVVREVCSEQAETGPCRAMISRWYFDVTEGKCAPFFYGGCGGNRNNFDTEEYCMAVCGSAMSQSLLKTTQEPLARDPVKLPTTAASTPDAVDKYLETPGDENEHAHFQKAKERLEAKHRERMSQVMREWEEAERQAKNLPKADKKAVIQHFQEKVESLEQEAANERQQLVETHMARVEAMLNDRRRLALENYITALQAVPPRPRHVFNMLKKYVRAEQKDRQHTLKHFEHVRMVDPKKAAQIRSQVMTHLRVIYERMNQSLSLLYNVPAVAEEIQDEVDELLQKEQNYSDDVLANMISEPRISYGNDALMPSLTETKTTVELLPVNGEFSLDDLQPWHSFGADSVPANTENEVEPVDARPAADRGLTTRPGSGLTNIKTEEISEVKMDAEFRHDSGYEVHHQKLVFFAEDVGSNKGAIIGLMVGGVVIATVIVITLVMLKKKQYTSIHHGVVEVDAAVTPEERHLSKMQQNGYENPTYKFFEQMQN

First: CN(C)c1ccc(/C=C/c2nc3ccccc3s2)cc1
Second: CN(C)c1ccc(/C=C/c2ccccc2I)cc1
The Ki of the first is 3.3-fold lower: 2.3 nM for the first, 7.7 nM for the second. The first binds more tightly here.

Compared with `CNc1ccc(-c2nc3ccc(O)cc3s2)cn1`, `CNc1ccc(-c2nc3ccc(O)cc3s2)cc1F` [FLUTEMETAMOL] is 2.3-fold lower in Ki: 1.7 nM for the first, 0.74 nM for the second. The second binds more tightly here.

`CNc1ccc(/C=C/c2ccc(OCCOCCOCCOCCOCCOCCF)cc2)cc1` and `CNc1ccc(/C=C/c2ccc(OCCOCCOCCOCCOCCOCCOCCF)cc2)cc1` are within 1.5-fold of each other in Ki: 7.5 nM for the first, 8.2 nM for the second.

First: CNc1ccc(/C=C/c2ccc(OCCOCCOCC[18F])nc2)cc1 [FLORBETAPIR F 18]
Second: CNc1ccc(/C=C/c2ccc(OCCOCCOCCOCCOCCOCCOCCOCCF)cc2)cc1
The Ki of the first is 3.1-fold lower: 2.87 nM for the first, 9 nM for the second. The first binds more tightly here.

Going from `CN(C)c1ccc(/C=C/c2cccc(I)c2)cc1` to `CN(C)c1ccc(/C=C/c2ccc(I)cc2)cc1`, the Ki falls from 4.5 nM to 2 nM (2.2-fold). The second binds more tightly here.

Compared with `CNc1ccc(/C=C/c2ccc(OCCOCCOCCOCCOCCOCCOCCOCCOCCOCCF)cc2)cc1`, `CNc1ccc(/C=C/c2ccc(OCCOCCOCCOCCOCCOCCOCCOCCOCCF)cc2)cc1` is 1.5-fold higher in Ki: 12.2 nM for the first, 18.5 nM for the second.

Going from `CC(=C(C#N)C#N)c1ccc2cc(N(C)CCF)ccc2c1` to `CN(C)c1ccc(/C=C/c2ccc(F)cc2)cc1`, the Ki falls from 172 nM to 22 nM (7.8-fold). The second binds more tightly here.

`COc1ccc(/C=C/c2cccc(I)c2)cc1` and `Oc1ccc(/C=C/c2cccc(I)c2)cc1` are within 1.5-fold of each other in Ki: 22 nM for the first, 32 nM for the second.

First: CNc1ccc(/C=C/c2ccc(OCC(CO)CF)cc2)cc1 (centres undefined)
Second: O=C(O)c1cc(/N=N/c2ccc(-c3ccc(/N=N/c4ccc(O)c(C(=O)O)c4)cc3)cc2)ccc1O [CHRYSAMINE G]
The Ki of the first is lower: 5 nM for the first, over 1000 nM for the second.

system: not listed separately; assay: Partition coefficient, log P at pH 7.4; type: physicochemical; settings: octanol/water

Work on `CNc1ccc(/C=C/c2ccc(OCC(CO)C[18F])cc2)cc1` (centres undefined) yielded a logD of 2.95.
